High-throughput results as filed in PubChem.
PAFAH1B3 inh – inhibitors of human PAFAH1B3 | Q15102 | recombinant PAFAH1B3, FP-rhodamine probe, fluorescence polarization | inhibition, % at 3.39 µM | 340,000 compounds, 0.28% hits;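 active = inhibition above the screen-wide average of all tested compounds plus 3 SD, cut at about 25% in these data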
ARFGAP1 inh – inhibitors of rat ARFGAP1 | inhibition, % at 16.5 µM | AID 651572 | Arfgap1-stimulated ARF1 GTP hydrolysis, GDP FP detection | 360,000 compounds, 0.26% hits;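 active = inhibition above a per-plate limit, mean inhibition of low control wells plus 3 SD, cut at about 25% in these data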
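Replicates: Single well per compound | Assay system: Truncated rat Arfgap1 GAP domain | Control set: No-Arfgap1 wells (100%) versus DMSO full-reaction wells (0%) | Times: Enzyme reaction 120 min at 25 °C after 20 min preincubation | Reagent: Human ARF1(Δ1-17)-GTP substrate | Measured by: Tracer-displacement fluorescence polarization with EDTA stop, 620/688 nm | Measure: Percent inhibition of Arfgap1-stimulated GTP hydrolysis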
PAFAH1B2 FP inh – blocks human PAF acetylhydrolase 1b catalytic subunit 2; P68402; recombinant PAFAH1B2, FP-rhodamine activity probe, fluorescence polarization; inhibition, % at 3.39 µM; 340,000 compounds, 1.2% hits; AID 492953;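 active = inhibition above the mean of all tested compounds plus 3 SD, cut at about 24% in these data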
Target sequence (P68402 whole entry, looked up): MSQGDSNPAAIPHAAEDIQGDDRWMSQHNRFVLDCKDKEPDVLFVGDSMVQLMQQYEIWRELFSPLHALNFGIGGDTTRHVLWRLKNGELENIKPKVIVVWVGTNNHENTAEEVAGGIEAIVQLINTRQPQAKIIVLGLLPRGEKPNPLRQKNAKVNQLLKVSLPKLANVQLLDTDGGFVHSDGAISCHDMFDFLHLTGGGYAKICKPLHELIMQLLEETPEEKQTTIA
ASAP1 GAP inh – ASAP1 ArfGAP inhibition. inhibition, % at 16.5 µM. 360,000 compounds, 0.19% hits. ASAP1-stimulated ARF1 GTP hydrolysis, GDP FP detection. Q9ULH1; in the data active = inhibition above about 25%
Target sequence (Q9ULH1 325-724 limits assumed): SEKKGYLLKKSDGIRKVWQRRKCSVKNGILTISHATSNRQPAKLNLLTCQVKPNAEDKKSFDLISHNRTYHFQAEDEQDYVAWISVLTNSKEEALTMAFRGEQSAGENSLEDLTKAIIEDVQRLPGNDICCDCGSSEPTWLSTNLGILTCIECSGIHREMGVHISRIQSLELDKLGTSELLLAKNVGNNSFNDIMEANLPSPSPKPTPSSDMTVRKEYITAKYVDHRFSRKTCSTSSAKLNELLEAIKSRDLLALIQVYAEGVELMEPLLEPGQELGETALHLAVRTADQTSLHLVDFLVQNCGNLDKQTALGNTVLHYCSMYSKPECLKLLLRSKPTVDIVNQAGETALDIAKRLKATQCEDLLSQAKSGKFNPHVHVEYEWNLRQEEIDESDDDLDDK
PAFAH2 FP inh – inhibitors of human PAFAH2; Q99487; recombinant PAFAH2, FP-rhodamine activity probe, fluorescence polarization; inhibition, % at 3.39 µM; 340,000 compounds, 0.99% hits; AID 492956;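 active = inhibition above the mean over all tested compounds plus 3 SD, cut at about 30% in these data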;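 note: inhibitors block probe labeling of enzyme so polarization drops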
pPAFAH inh – inhibitors of human plasma PAF acetylhydrolase (pPAFAH); 330,000 compounds, 1.5% hits; inhibition, % at 3.39 µM; recombinant pPAFAH, FP-rhodamine probe fluorescence polarization; Q13093;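 active = inhibition above the mean inhibition across the screen plus 3 SD, cut at about 25% in these data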;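 note: inhibitors block binding of the rhodamine activity-based probe so polarization drops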
pPAFAH FP conf – pPAFAH (human) inhibition, confirmed; shares compounds with pPAFAH inh; recombinant pPAFAH, FP-Rh probe fluorescence polarization; inhibition, % at 3.39 µM; 2,300 compounds, 72% hits; AID 463230;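 active = mean inhibition of the triplicate above the hit cutoff set for the earlier primary screen, cut at about 25% in these data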
A number is an active result; 0 = inactive; - = not tested or not shown. Sampled rows, rich in hits. Any-hit rate of the full collection: about 2.7%.

SMILES	PAFAH1B3 inh	ARFGAP1 inh	PAFAH1B2 FP inh	ASAP1 GAP inh	PAFAH2 FP inh	pPAFAH inh	pPAFAH FP conf
COc1ccc(C)cc1NC(=O)NNC(=O)c1cc2ccccc2cc1O	34	0	0	0	0	48	52
O=[N+]([O-])c1ccc(CN2CCCCCC2)cc1	0	0	0	0	0	0	-
CCOc1ccc(NS(=O)(=O)c2ccc(C(=O)NCC(c3ccc(OC)cc3)N3CCOCC3)cc2)cc1 (stereo not drawn)	0	0	0	0	0	50	59
S=c1[nH]nc(COc2ccccc2)n1/N=C/c1ccccc1Br	0	0	0	0	0	0	-
Cc1ccc2c(c1)C(=C(C#N)C#N)CCN2	0	0	0	0	0	-	-
Oc1oc(-c2ccccc2)nc1C=Nc1ccccc1	0	0	0	0	0	0	-
O=C(CSc1ccc(-c2ccco2)nn1)c1cccc([N+](=O)[O-])c1	0	0	0	0	0	38	0
O=C(c1cc(O)c(O)c([N+](=O)[O-])c1)c1ccccc1F	29	0	0	0	68	59	81
CN1OC[C@@H]2CN(C(=O)c3ccc([N+](=O)[O-])cc3)[C@H](c3ccccc3Br)C[C@@H]21	-	0	-	0	-	-	-
COc1cc2c(cc1C1NC(=S)NC(C)=C1C(N)=O)CCCC2 (stereo not drawn)	0	0	0	0	0	0	-
Cc1ccc(/C=C2\C(=N)N3N=C(CC(=O)N4CCOCC4)SC3=NC2=O)o1	0	0	0	0	0	0	-
COc1cccc(C(=O)c2c(-c3ccccc3)ncc3cc(OC)c(OC)cc23)c1	0	0	0	0	0	0	-
O=C(OCCCN=C1NS(=O)(=O)c2ccccc21)c1cccs1	0	0	0	0	0	0	-
S=C(NCC1CCCO1)N1CCN(c2ccccc2)CC1 (stereo not drawn)	0	0	0	0	0	0	-
CCOc1ccc(C2OC34CCCCC3C(C#N)(C#N)C2(C#N)C(=N)O4)cc1OC (stereo not drawn)	43	-	37	-	46	42	0
Cc1cc(C)cc(C(=O)NCC(=O)OCc2c(C)noc2C)c1	0	0	0	0	0	37	0
N#Cc1ccc(Cl)cc1NC(=O)COC(=O)c1ccc(S(=O)(=O)N2CCCC2)cc1	0	0	0	0	0	0	-
Cc1nc2cc(N3CCCCC3)c(NC(=O)c3ccncc3)cc2c(=O)n1Cc1ccc(Cl)cc1	-	-	-	-	-	0	-
O=c1cc(CSc2ccc(Cl)cc2)[nH]c2[nH]n(-c3ccccc3)c(=O)c12	0	0	45	0	33	43	27
CC(CN1CCOCC1)OC(=O)Cc1ccc(Cl)cc1 (stereo not drawn)	0	0	0	0	0	54	0
CC(NC(=S)Nc1cccc(F)c1)C(c1cccs1)N1CCOCC1 (stereo not drawn)	0	0	0	0	0	47	0
CCc1ccc(NC(=O)Nc2ccc3c(c2)N(C)C(=O)CS3)cc1	0	0	0	0	0	37	0
O=C(CSc1nc2ccccc2n1CCc1ccccc1)N1CCOCC1	0	0	0	0	0	0	-
c1coc(-c2nc(-c3ccco3)c(-c3ccco3)nc2-c2ccco2)c1	47	0	45	0	73	100	43
C/C(=N\NC(=O)c1cc(O)ccc1O)c1cccc(NC(=O)c2ccc(Cl)cc2)c1	0	0	0	0	0	46	0
SMILES	PAFAH1B3 inh	ARFGAP1 inh	PAFAH1B2 FP inh	ASAP1 GAP inh	PAFAH2 FP inh	pPAFAH inh	pPAFAH FP conf
Cc1ccc(N=Nc2ccc(O)c3ncccc23)cc1	0	0	0	0	0	35	0
CCOc1ccccc1N1CCN(Cc2cccc(OC)c2O)CC1	0	0	0	0	0	0	-
CCOc1ccccc1CNn1cnnc1SCC(=O)NC(C)(C)C	-	0	-	0	-	-	-
COc1cc(C(=O)Oc2c(CN3CCOCC3)cc(Cl)c3cccnc23)cc(OC)c1OC	0	-	0	-	0	40	0
COc1ccc2oc(C(=O)OCC(=O)NC3CC3)c(C)c2c1	0	0	0	0	0	0	-
CC(C)(C)c1ccc(C(=O)N2[C@H](COCc3ccccc3)C=CS2(=O)=O)cc1	-	0	-	0	-	-	-
COc1ccc(OC)c(/C=N/NC(=O)C(=O)N/N=C/c2cc(OC)ccc2OC)c1	0	0	0	0	0	0	-
COc1ccc(C(=O)NNC(=O)COC(=O)c2sccc2C)cc1	0	0	0	0	0	0	-
CCS(=O)(=O)c1ccc(N=Nc2ccc(O)c3ncccc23)c(OC)c1	0	0	0	0	0	-	-
COC(=O)[C@H](CC(C)C)NC(=O)Cn1cnc2c(NCc3ccccc3)ncnc21	0	0	0	0	0	0	-
CC1Oc2cc3oc4c(O)c(O)ccc4c(=O)c3c(O)c2C1(C)C (stereo not drawn)	0	-	0	-	32	75	83
CN(C)CC/C=C1/c2ccccc2COc2ccc(CC(=O)O)cc21	0	0	0	0	0	60	0
CC(C)OC(=O)c1ccc(NCc2cc(O)ccc2O)cc1	0	0	0	0	0	-	-
Cc1ccc(N=Cc2cccc(O)c2O)c(C)c1	0	0	0	0	0	37	0
Cc1[nH]c2ccccc2c1/C=N/NC(=O)c1cccc(S(=O)(=O)Nc2cccc(C(F)(F)F)c2)c1	43	0	35	0	0	40	40
CCN(CC)S(=O)(=O)c1ccc2c(c1)nc(CCC(=O)OCc1c(C)noc1C)n2C	0	0	0	0	0	0	-
N#C/C(=N\Nc1cccc(C(F)(F)F)c1)C(=O)c1csc(-c2cccnc2)n1	0	0	0	0	0	45	63
COc1ccc(/C=C/C(=O)OCC(=O)Nc2cc(S(=O)(=O)N(C)C)ccc2Cl)cc1	0	0	0	0	0	0	-
O=C1NN(c2ccccc2)C(=O)/C1=C/c1ccc(Sc2cccc3ccccc23)o1	0	0	0	0	0	43	36
CC1=CC[C@@]23CCCN2C(=O)CCC[C@H]3C1	0	0	0	0	0	0	-
CCOC(=O)c1ccc(N2C(=O)CC(Sc3ncccn3)C2=O)cc1 (stereo not drawn)	0	0	0	0	0	40	0
O=C1C(CSCc2ccccc2)NC(=S)N1c1ccccc1 (stereo not drawn)	-	0	-	0	-	37	0
COc1ccccc1C(=O)O/N=C1/CCCc2c1ccc(OC)c2[N+](=O)[O-]	0	0	0	0	0	0	-
O=C(O)CSc1cc(C(=O)c2cc(F)ccc2O)cn2c(=O)c3c(-c4ccccc4)csc3nc12	0	0	0	0	0	53	65
Cc1ccc(S(=O)(=O)Nc2cc(Cl)c(O)c3ncccc23)cc1	0	0	0	0	0	46	37
O=C(O)CC1S/C(=N/N=C/c2ccc(-c3ccc(Cl)c([N+](=O)[O-])c3)o2)NC1=O (stereo not drawn)	0	0	0	0	0	36	0
